Test results: publication PMC4367188 (ACS Chemical Neuroscience, 2015)

Assays:
Neuropeptide Y Y2 = Neuropeptide Y Y2 (Homo sapiens, UniProt P49146); assay: Lead Profiling Screen radioligand binding
[1] = pharmacokinetics in male Sprague-Dawley rats; details: rat
Adrenergic β1 = Adrenergic β1 (Homo sapiens, UniProt P08588); assay: Lead Profiling Screen radioligand binding
Sodium Channel, Site 2 = assay: Lead Profiling Screen radioligand binding; details: 10 μM ML352
Muscarinic M1 = Muscarinic M1 (Homo sapiens, UniProt P11229); assay: Lead Profiling Screen radioligand binding
Sequence of Muscarinic M1 (P11229 whole entry): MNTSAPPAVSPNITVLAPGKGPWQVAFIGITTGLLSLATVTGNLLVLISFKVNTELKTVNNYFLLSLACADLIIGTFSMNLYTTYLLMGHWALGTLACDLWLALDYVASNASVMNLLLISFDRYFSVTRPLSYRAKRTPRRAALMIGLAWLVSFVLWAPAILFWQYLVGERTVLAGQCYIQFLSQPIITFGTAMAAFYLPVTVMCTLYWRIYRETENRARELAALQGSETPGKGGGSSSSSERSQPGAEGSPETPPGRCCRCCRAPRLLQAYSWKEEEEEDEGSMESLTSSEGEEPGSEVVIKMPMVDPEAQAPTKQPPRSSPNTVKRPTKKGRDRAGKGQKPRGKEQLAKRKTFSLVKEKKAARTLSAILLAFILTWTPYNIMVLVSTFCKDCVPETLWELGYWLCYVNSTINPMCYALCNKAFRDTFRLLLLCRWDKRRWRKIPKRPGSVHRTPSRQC

hCHT = molecular target: T1, hCHT (Homo sapiens, UniProt Q9GZV3); assay: [3H]HC-3 binding to membranes from HEK hCHT cells; details: for [3H]HC-3 binding Bmax: relative to control
T1 sequence (Q9GZV3 1-580): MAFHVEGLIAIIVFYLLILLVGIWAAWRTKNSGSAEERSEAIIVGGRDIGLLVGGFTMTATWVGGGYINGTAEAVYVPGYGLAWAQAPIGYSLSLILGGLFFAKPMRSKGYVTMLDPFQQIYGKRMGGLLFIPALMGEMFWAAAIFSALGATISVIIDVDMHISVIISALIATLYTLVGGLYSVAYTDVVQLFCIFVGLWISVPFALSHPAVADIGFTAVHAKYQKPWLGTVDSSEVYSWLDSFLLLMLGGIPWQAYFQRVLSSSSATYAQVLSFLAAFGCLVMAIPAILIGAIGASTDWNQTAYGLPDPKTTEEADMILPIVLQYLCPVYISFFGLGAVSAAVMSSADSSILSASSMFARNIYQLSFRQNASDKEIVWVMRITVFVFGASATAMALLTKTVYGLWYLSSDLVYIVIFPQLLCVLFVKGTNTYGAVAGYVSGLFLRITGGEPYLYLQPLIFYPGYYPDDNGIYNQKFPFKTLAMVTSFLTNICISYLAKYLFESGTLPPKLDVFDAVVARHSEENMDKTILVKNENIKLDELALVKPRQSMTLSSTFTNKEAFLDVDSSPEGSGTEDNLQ

DAT = DAT (Mus musculus, UniProt Q61327); assay: dopamine uptake in mouse forebrain synaptosomes; type: biochemical; details: 5 μM ML352
Outline: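 Crude P2 synaptosomes from forebrains of male C57BL/6J mice (8–10 weeks), taken after decapitation under urethane. Incubated 10 min at 37 °C in Krebs bicarbonate buffer with 100 nM [3H]dopamine or [3H]serotonin ± test compound. Stopped on ice, rapidly filtered, counted by scintillation. Specific uptake defined with cocaine 1 μM (DAT) or citalopram 1 μM (SERT). Protein by BCA; n = 3.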

[2] = molecular target: Sertonin (5-Hydroxytrptamine) 5-HT2B (Homo sapiens, UniProt P41595); assay: Lead Profiling Screen radioligand binding
Sequence of Sertonin (5-Hydroxytrptamine) 5-HT2B (P41595 whole entry): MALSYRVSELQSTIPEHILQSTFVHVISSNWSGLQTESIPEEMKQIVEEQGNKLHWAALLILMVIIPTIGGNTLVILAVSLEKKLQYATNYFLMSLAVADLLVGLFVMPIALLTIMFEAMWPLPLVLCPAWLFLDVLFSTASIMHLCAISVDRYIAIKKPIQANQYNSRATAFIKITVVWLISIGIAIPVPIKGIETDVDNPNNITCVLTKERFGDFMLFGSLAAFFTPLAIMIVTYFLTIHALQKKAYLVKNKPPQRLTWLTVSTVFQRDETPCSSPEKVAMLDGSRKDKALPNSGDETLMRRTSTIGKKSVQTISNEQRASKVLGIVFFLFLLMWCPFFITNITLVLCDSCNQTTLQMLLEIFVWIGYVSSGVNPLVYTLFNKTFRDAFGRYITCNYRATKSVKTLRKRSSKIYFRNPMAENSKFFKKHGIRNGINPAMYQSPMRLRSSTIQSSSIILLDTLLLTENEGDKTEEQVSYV

GABAB1A = GABAB1A (Homo sapiens, UniProt Q9UBS5); assay: Lead Profiling Screen radioligand binding
Sequence of GABAB1A (Q9UBS5 15-961 limits assumed): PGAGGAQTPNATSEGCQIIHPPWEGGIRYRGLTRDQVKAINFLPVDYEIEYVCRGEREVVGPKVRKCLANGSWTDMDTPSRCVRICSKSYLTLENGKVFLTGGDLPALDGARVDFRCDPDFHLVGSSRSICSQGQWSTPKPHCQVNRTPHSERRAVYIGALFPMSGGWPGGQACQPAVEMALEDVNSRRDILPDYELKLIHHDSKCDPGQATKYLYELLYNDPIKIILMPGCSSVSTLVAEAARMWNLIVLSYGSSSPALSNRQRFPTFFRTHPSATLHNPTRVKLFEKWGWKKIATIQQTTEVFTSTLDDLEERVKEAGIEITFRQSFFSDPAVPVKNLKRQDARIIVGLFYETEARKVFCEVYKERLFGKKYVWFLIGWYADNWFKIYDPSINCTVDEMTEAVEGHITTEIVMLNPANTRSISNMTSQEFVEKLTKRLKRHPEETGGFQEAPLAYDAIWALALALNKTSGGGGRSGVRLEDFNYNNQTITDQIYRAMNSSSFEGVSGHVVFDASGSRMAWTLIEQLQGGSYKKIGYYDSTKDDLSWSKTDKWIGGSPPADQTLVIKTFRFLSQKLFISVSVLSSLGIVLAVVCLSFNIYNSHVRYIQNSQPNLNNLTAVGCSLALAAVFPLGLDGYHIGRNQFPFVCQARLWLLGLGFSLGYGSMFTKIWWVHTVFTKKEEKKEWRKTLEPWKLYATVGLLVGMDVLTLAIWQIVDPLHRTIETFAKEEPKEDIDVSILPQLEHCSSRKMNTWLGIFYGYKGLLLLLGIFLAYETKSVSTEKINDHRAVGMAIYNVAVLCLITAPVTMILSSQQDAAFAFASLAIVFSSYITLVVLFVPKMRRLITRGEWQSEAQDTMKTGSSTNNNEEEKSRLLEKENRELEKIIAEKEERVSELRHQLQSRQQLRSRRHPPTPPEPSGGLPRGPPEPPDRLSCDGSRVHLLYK

Dopamine D42 = Dopamine D42 (Homo sapiens, UniProt P21917, DEL265-296); assay: Lead Profiling Screen radioligand binding
Interleukin IL-1 = Interleukin IL-1 (Mus musculus, UniProt P13504); assay: Lead Profiling Screen radioligand binding
P450 2D6 = P450 2D6 (Homo sapiens, UniProt P10635); assay: cytochrome P450 inhibition
[3] = intrinsic clearance in hepatic microsomes; type: in vitro ADME; details: rat; predicted hepatic clearance from microsomal CLint
Adenosine A1 = Adenosine A1 (Homo sapiens, UniProt P30542); assay: Lead Profiling Screen radioligand binding
Sequence of Adenosine A1 (P30542 whole entry): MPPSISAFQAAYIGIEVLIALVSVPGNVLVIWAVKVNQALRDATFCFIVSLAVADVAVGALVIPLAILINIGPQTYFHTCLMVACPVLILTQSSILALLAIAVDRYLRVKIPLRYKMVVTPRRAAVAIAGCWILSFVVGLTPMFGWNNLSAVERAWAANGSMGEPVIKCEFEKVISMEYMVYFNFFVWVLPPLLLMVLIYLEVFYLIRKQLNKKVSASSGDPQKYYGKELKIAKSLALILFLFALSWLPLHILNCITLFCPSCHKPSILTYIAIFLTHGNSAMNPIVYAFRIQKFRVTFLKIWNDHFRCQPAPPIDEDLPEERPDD

Adrenergic α1B = Adrenergic α1B (Rattus norvegicus, UniProt P15823); assay: Lead Profiling Screen radioligand binding
[4] = molecular target: Leukotriene, Cysteinyl CysLT1 (Homo sapiens, UniProt Q9Y271); assay: Lead Profiling Screen radioligand binding
Sequence of Leukotriene, Cysteinyl CysLT1 (Q9Y271 whole entry): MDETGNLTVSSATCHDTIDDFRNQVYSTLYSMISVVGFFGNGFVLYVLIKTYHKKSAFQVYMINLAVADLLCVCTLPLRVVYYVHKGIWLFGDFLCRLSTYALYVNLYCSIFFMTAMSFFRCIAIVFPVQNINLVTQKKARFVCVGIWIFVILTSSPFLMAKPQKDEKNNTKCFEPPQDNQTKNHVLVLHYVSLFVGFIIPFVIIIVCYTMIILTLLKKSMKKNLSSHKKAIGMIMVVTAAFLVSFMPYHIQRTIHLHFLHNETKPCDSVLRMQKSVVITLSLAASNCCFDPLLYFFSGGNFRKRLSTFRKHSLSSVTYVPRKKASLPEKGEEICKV

[5] = molecular target: dopamine transporter (DAT) (Homo sapiens, UniProt Q01959); assay: [3H]DA uptake in HEK293 hDAT cells; type: cell-based; details: transfected HEK 293 cells
Thyroid Hormone = assay: Lead Profiling Screen radioligand binding; details: 10 μM ML352
Phorbol Ester = assay: Lead Profiling Screen radioligand binding; details: 10 μM ML352
[6] = molecular target: Transporter, Serotonin (5-hydroxytryptamine) (SERT) (Homo sapiens, UniProt P31645); assay: Lead Profiling Screen radioligand binding
Sequence of Transporter, Serotonin (5-hydroxytryptamine) (SERT) (P31645 whole entry): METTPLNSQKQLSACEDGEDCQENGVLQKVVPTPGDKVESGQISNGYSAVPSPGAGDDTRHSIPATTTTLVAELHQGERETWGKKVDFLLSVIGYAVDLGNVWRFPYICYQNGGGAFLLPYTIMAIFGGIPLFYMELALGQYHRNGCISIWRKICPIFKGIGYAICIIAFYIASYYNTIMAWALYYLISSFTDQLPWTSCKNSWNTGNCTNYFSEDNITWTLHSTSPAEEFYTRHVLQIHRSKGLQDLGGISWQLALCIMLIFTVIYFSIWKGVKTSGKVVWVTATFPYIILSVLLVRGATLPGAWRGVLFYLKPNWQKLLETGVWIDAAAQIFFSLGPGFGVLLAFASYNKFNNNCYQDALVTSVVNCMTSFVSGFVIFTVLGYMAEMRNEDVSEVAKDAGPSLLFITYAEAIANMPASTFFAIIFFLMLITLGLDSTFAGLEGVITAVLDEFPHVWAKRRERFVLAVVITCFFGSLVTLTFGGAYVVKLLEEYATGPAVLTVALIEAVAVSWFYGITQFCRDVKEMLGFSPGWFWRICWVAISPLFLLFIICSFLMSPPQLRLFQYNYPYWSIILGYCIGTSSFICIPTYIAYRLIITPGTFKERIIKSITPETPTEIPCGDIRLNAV

Glutamate, NMDA, Glycine = assay: Lead Profiling Screen radioligand binding; details: 10 μM ML352
Imidazoline I2, Central = assay: Lead Profiling Screen radioligand binding; details: 10 μM ML352
Neuropeptide Y Y1 = Neuropeptide Y Y1 (Homo sapiens, UniProt P25929); assay: Lead Profiling Screen radioligand binding
Sequence of Neuropeptide Y Y1 (P25929 whole entry): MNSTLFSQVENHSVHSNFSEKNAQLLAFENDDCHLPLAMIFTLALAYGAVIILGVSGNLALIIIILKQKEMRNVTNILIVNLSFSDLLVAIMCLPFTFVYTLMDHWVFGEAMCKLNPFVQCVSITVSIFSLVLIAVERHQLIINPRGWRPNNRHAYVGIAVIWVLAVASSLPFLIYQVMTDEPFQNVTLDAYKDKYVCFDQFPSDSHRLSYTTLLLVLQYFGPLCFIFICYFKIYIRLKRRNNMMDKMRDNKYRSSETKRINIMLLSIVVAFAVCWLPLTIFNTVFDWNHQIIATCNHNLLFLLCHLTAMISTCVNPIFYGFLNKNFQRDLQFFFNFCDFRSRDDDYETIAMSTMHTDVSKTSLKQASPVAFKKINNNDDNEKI

Potassium Channel [KATP] = assay: Lead Profiling Screen radioligand binding; details: 10 μM ML352
[7] = molecular target: Platelet Activating Factor (PAF) (Homo sapiens, UniProt P25105); assay: Lead Profiling Screen radioligand binding
Rolipram = assay: Lead Profiling Screen radioligand binding; details: 10 μM ML352
hCHT LV-AA = hCHT LV-AA (Homo sapiens, UniProt Q9GZV3, L531A/V532A); assay: [3H]choline uptake in HEK 293 cells transfected with hCHT LV-AA; type: cell-based; details: ML352 at 200 or 800 nM in saturation choline transport assays
Estrogen Erα = Estrogen Erα (Homo sapiens, UniProt P03372); assay: Lead Profiling Screen radioligand binding
Sequence of Estrogen Erα (P03372 whole entry): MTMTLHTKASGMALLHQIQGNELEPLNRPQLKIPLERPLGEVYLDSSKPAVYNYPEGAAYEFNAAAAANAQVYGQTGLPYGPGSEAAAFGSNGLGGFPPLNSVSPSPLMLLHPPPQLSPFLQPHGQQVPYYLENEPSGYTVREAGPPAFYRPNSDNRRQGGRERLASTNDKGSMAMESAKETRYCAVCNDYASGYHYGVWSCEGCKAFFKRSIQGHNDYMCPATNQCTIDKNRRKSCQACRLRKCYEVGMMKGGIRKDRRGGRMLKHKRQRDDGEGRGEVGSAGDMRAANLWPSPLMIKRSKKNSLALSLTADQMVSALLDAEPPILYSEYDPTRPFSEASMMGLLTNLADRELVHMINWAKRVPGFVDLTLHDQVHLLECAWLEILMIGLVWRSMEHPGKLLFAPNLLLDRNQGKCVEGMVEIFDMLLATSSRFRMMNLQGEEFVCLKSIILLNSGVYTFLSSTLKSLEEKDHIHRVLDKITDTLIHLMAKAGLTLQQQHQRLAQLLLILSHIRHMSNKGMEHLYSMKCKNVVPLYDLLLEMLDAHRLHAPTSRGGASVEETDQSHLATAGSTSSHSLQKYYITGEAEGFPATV

[8] = tested on: Calcium Channel L-Type, Benzothiazepine; assay: Lead Profiling Screen radioligand binding; details: 10 μM ML352
GABAA, Muscimol, Central = assay: Lead Profiling Screen radioligand binding; details: 10 μM ML352
Histamine, H2 = Histamine, H2 (Homo sapiens, UniProt P25021); assay: Lead Profiling Screen radioligand binding
Sequence of Histamine, H2 (P25021 whole entry): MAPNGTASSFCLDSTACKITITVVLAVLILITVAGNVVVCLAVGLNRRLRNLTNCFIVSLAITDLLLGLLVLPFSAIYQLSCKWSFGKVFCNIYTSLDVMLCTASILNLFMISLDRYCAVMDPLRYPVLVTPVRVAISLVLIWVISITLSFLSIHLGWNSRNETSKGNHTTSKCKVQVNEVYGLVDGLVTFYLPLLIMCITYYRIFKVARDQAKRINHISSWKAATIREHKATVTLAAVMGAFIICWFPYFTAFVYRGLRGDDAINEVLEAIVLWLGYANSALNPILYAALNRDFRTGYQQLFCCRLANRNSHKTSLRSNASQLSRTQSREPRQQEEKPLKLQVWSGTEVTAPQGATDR

P450 1A2 = P450 1A2 (Homo sapiens, UniProt P05177); assay: cytochrome P450 inhibition; type: in vitro ADME

Sequence of Neuropeptide Y Y2 (P49146 whole entry): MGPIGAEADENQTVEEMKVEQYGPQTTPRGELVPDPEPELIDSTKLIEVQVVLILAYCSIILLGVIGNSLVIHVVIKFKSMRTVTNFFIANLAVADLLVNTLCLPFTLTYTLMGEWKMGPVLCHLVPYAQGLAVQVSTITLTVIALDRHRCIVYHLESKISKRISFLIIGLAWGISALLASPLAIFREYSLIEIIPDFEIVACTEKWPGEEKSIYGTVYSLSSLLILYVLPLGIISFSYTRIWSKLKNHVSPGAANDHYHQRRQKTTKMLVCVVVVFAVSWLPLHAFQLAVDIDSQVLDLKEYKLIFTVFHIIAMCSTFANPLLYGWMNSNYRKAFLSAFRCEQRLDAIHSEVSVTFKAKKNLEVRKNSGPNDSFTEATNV

COc1ccc(C(=O)NCc2cc(C(C)C)no2)cc1OC1CCN(C)CC1 [ML352, N-((3-isopropylisoxazol-5-yl)methyl)-4-methoxy-3-((1-methylpiperidin-4-yl)oxy)benzamide]
inhibition at 10 µM (Neuropeptide Y Y2): 7% | clearance ([1]; in vivo, iv, 1 mg/kg): 107 mL/min/kg | half-life ([1]; in vivo, iv, 1 mg/kg): 30 min | AUC ([1]; plasma, iv, 1 mg/kg): 150 ng·h/mL | AUC ([1]; plasma, po, 2.3 mg/kg): 77.5 ng·h/mL | Cmax ([1]; plasma, po, 2.3 mg/kg): 32.6 ng/mL | Tmax ([1]; plasma, po, 2.3 mg/kg): 15 min | bioavailability ([1]; plasma, po, 2.3 mg/kg): 22% | inhibition at 10 µM (Adrenergic β1): 2% | % inhibition (Sodium Channel, Site 2): 20% | inhibition at 10 µM (Muscarinic M1): 32% | [3H]HC-3 binding Bmax (hCHT; 200 nM ML352): 80.3 ± 3.8% | [3H]HC-3 binding Bmax (hCHT; 800 nM ML352): 48.9 ± 4.1% | mode of inhibition of [3H]HC-3 binding (hCHT; transfected cell membranes, 200 and 800 nM ML352): noncompetitive inhibition | inhibition of DAT (DAT): fails to inhibit | inhibition at 10 µM [2]: -7% | inhibition at 10 µM (GABAB1A): -9% | inhibition at 10 µM (Dopamine D42): -3% | inhibition at 10 µM (Interleukin IL-1): -2% | IC50 (P450 2D6): > 30 µM | CLhep [3]: 40.3 mL/min/kg | inhibition at 10 µM (Adenosine A1): -5% | inhibition at 10 µM (Adrenergic α1B): 3% | inhibition at 10 µM [4]: -3% | inhibitory activity at DAT [5]: lack of inhibitory activity | % inhibition (Thyroid Hormone): 6% | % inhibition (Phorbol Ester): 5% | inhibition at 10 µM [6]: 2% | % inhibition (Glutamate, NMDA, Glycine): 4% | % inhibition (Imidazoline I2, Central): 16% | inhibition at 10 µM (Neuropeptide Y Y1): -2% | % inhibition (Potassium Channel [KATP]): 4% | inhibition at 10 µM [7]: -4% | % inhibition (Rolipram): 1% | mode of choline uptake inhibition (hCHT LV-AA): noncompetitively inhibits | inhibition at 10 µM (Estrogen Erα): 4% | % inhibition [8]: 3% | % inhibition (GABAA, Muscimol, Central): 9% | inhibition at 10 µM (Histamine, H2): 20% | IC50 (P450 1A2): > 30 µM
